Laboratory results reported in ChEMBL document CHEMBL1147932, “Design, synthesis, and biological activities of novel Ligustrazine derivatives” (Bioorg Med Chem, 2007).

Assays:
ECV-304 = test: Protection of hydrogen peroxide-induced damage in ECV304 cells; format: functional, cell-based; settings: Homo sapiens
Plasma = test: Inhibition of ADP-induced platelet aggregation in rabbit plasma at 200 uM; format: functional, Oryctolagus cuniculus; set-up: scale not given: the % may be the effect or the level left
Procedure, shortened: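 Rabbit blood anticoagulated with 3.8% trisodium citrate, with ADP as inducer; blank and ADP-control cuvettes included. Platelet-rich plasma was taken from the supernatant after 270 g/5 min. Platelet-poor plasma came from re-spinning at 1000 g/10 min. Aggregation was read on an aggregometer and reported as mean platelet aggregation rate (A%), n = 6.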

| SMILES | EC50 (ECV-304) [µM] | Activity (Plasma) [%] |
| --- | --- | --- |
| Cc1nc(C)c(CN2CCN(Cc3cccc(Cl)c3)CC2)nc1C | 503 | 10.56 |
| Cc1nc(C)c(CN2CCN(Cc3ccc(Cl)cc3)CC2)nc1C | 339 | 12.31 |
| Cc1nc(C)c(CN2CCN(Cc3ccc(Cl)cc3Cl)CC2)nc1C | 424 | 5.7 |
| Cc1nc(C)c(CN2CCN(Cc3ccccc3Br)CC2)nc1C | 784 | 7.68 |
| Cc1nc(C)c(CN2CCN(Cc3ccc(Br)cc3)CC2)nc1C | 845 | 13.26 |
| Cc1nc(C)c(CN2CCN(Cc3cccc(C#N)c3)CC2)nc1C | 1110 | 14.19 |
| Cc1nc(C)c(CN2CCN(Cc3ccc(C#N)cc3)CC2)nc1C | 417 | 11.37 |
| Cc1nc(C)c(CN2CCN(Cc3ccc([N+](=O)[O-])cc3)CC2)nc1C | 299 | 14.22 |
| Cc1nc(C)c(CN2CCN(c3ccccc3)CC2)nc1C | 665 | 21.43 |
| Cc1nc(C)c(CN2CCNCC2)nc1C | 481 | 11.36 |
| Cc1nc(C)c(CN2CCN(C/C=C/c3ccccc3)CC2)nc1C | 428 | 8.36 |
| Cc1nc(C)c(CN2CCN(C(c3ccccc3)c3ccccc3)CC2)nc1C | 218 | 9.88 |
| Cc1nc(C)c(CN2CCN(C(c3ccc(F)cc3)c3ccc(F)cc3)CC2)nc1C | 223 | 6.32 |
| Cc1nc(C)c(CN2CCN(C(c3ccccc3)c3ccc(Cl)cc3)CC2)nc1C (stereo unspecified) | 253 | 5.19 |
| Cc1nc(C)c(CN2CCN(Cc3nc(C)c(C)nc3C)CC2)nc1C | 311 | 19.36 |
| Cc1nc(C)c(CN2CCN(Cc3ccccc3)CC2)nc1C | 246 | 9.06 |
| Cc1ccc(CN2CCN(Cc3nc(C)c(C)nc3C)CC2)cc1 | 328 | 17.69 |
| CCc1ccc(CN2CCN(Cc3nc(C)c(C)nc3C)CC2)cc1 | 375 | 13.56 |
| Cc1nc(C)c(CN2CCN(Cc3ccc(C(C)(C)C)cc3)CC2)nc1C | 431 | 15.32 |
| Cc1nc(C)c(CN2CCN(Cc3ccccc3C#N)CC2)nc1C | 637 | 12.16 |
| Cc1nc(C)c(CN2CCN(CCc3ccccc3)CC2)nc1C | 542 | 9.77 |
| Cc1nc(C)c(CN2CCN(Cc3ccccc3Cl)CC2)nc1C | 405 | 9.67 |
| Cc1nc(C)c(C)nc1C [LIGUSTRAZINE] | 452 | 7.86 |
